The values that follow come from ChEMBL document CHEMBL1133009, “Permanently charged chiral 1,4-dihydropyridines: molecular probes of L-type calcium channels. Synthesis and pharmacological characterization of methyl(omega-trimethylalkylammonium) 1,4-dihydro-2,6-dimethyl-4-(3-nitrophenyl)-3,5-pyridinedicarboxylate iodide, calcium channel antagonists” (J Med Chem, 2000).

Each structure is given as a SMILES string.

For data set [1], the target named is T1, Voltage-gated L-type calcium channel (Rattus norvegicus, UniProt P22002+Q02485+P27732). Briefly: Inhibition of [3H](+)-PN200-110 binding to calcium channels of rat GH4C1 cells. The format is cell-based. The conditions noted are these: gh4-c1. The essentials:
(§1)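 Competition against [3H]-(+)-PN200-110 in GH4C1 membranes, protein by Bradford. IC50 and pseudo Hill slope from Hill equation fit of specific DPM bound; KI = IC50/(1+[L]/KD); n = 4-6 experiments.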

The nature of data set [2]: Compound was tested for its inhibition of Barium currents in GH4C1 cells. Particulars: gh4-c1. The format is functional, cell-based, Rattus norvegicus.
The target in data set [3] is T2, Voltage-dependent L-type calcium channel subunit alpha-1C (Rattus norvegicus, UniProt P22002). Briefly: Pseudo Hill coefficient for inhibition of [3H](+)-PN200-110 binding to calcium channels of rat heart membranes. The format is cell membranes, Membrane. The essentials:
(§2)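 Using rat heart membranes (protein by Bradford), displacement of [3H]-(+)-PN200-110. IC50 and pseudo Hill slope from Hill equation fit; KI = IC50/(1+[L]/KD); n = 4-6 experiments.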

For data set [4], the target named is T1, Voltage-gated L-type calcium channel. Nature of the data set: Pseudo Hill coefficient for inhibition of [3H](+)-PN200-110 binding to GH4C1 cells. It is filed as cell-based. The conditions noted are these: gh4-c1. The essentials: as §1
Data set [5] has the same target. Briefly: Pseudo Hill coefficient for inhibition of [3H](+)-PN200-110 binding to calcium channels of rat cerebral cortex membrane. It is filed as tissue-based. The essentials:
(§3)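 Rat cerebral cortex membranes, protein by Bradford, competition with [3H]-(+)-PN200-110. IC50 and pseudo Hill slope from Hill equation fit of specific DPM bound; KI = IC50/(1+[L]/KD); n = 4-6 experiments.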

The target is the same in data set [6]. Nature of the data set: Pseudo Hill coefficient for inhibition of [3H](+)-PN200-110 binding to GH4C1 cells under depolarized conditions (50 mM K+). It is filed as cell-based. The conditions noted are these: gh4-c1. The essentials:
(§4)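 Intact GH4C1 cells attached to the culture dish, competition against [3H]-(+)-PN200-110 in depolarizing Hank's buffer (50 mM K+, pH 7.4). IC50 and slope from Hill equation fit; KI = IC50/(1+[L]/KD); n = 4-6 experiments, mean ± SEM.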

For another data set, the system named is GH4-C1. Nature of the data set: Pseudo Hill coefficient for the inhibition of Barium currents in GH4C1 cells was determined. The format is cell-based. The conditions noted are these: Rattus norvegicus. The essentials:
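Whole-cell voltage clamp of GH4C1 rat pituitary cells cultured 2-6 days, bathed in normal Tyrode's (pH 7.4). Held at -40 mV to inactivate T-type channels. Each DHP concentration (0.03-10 µM, increasing order) equilibrated 30 s, then a 200 or 50 ms pulse to +10 mV. Currents normalized to capacitance (pA/pF); IC50 and Hill slope fitted by Hill equation; 6-7 cells.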

The target in data set [7] is T2, Voltage-dependent L-type calcium channel subunit alpha-1C. Briefly: Inhibition of [3H](+)-PN200-110 binding to calcium channels of rat heart membranes. It is filed as cell membranes, Membrane. The procedure, abridged:
as §2

Data set [8] concerns the target T1, Voltage-gated L-type calcium channel. Briefly: Inhibition of [3H](+)-PN200-110 binding to calcium channels of GH4C1 cells under depolarized conditions (50 mM K+). The format is cell-based. Particulars: gh4-c1. The procedure, abridged:
as §4

The target is the same in data set [9]. Nature of the data set: Inhibition of [3H](+)-PN200-110 binding to calcium channels of rat cerebral cortex membrane. The format is tissue-based. The essentials:
as §3

For data set [10] the target is unchanged. Briefly: Inhibition of [3H](+)-PN200-110 binding to calcium channels of GH4C1 cells. Particulars: gh4-c1. It is filed as cell-based. The essentials: as §1

T2 sequence (P22002 whole entry): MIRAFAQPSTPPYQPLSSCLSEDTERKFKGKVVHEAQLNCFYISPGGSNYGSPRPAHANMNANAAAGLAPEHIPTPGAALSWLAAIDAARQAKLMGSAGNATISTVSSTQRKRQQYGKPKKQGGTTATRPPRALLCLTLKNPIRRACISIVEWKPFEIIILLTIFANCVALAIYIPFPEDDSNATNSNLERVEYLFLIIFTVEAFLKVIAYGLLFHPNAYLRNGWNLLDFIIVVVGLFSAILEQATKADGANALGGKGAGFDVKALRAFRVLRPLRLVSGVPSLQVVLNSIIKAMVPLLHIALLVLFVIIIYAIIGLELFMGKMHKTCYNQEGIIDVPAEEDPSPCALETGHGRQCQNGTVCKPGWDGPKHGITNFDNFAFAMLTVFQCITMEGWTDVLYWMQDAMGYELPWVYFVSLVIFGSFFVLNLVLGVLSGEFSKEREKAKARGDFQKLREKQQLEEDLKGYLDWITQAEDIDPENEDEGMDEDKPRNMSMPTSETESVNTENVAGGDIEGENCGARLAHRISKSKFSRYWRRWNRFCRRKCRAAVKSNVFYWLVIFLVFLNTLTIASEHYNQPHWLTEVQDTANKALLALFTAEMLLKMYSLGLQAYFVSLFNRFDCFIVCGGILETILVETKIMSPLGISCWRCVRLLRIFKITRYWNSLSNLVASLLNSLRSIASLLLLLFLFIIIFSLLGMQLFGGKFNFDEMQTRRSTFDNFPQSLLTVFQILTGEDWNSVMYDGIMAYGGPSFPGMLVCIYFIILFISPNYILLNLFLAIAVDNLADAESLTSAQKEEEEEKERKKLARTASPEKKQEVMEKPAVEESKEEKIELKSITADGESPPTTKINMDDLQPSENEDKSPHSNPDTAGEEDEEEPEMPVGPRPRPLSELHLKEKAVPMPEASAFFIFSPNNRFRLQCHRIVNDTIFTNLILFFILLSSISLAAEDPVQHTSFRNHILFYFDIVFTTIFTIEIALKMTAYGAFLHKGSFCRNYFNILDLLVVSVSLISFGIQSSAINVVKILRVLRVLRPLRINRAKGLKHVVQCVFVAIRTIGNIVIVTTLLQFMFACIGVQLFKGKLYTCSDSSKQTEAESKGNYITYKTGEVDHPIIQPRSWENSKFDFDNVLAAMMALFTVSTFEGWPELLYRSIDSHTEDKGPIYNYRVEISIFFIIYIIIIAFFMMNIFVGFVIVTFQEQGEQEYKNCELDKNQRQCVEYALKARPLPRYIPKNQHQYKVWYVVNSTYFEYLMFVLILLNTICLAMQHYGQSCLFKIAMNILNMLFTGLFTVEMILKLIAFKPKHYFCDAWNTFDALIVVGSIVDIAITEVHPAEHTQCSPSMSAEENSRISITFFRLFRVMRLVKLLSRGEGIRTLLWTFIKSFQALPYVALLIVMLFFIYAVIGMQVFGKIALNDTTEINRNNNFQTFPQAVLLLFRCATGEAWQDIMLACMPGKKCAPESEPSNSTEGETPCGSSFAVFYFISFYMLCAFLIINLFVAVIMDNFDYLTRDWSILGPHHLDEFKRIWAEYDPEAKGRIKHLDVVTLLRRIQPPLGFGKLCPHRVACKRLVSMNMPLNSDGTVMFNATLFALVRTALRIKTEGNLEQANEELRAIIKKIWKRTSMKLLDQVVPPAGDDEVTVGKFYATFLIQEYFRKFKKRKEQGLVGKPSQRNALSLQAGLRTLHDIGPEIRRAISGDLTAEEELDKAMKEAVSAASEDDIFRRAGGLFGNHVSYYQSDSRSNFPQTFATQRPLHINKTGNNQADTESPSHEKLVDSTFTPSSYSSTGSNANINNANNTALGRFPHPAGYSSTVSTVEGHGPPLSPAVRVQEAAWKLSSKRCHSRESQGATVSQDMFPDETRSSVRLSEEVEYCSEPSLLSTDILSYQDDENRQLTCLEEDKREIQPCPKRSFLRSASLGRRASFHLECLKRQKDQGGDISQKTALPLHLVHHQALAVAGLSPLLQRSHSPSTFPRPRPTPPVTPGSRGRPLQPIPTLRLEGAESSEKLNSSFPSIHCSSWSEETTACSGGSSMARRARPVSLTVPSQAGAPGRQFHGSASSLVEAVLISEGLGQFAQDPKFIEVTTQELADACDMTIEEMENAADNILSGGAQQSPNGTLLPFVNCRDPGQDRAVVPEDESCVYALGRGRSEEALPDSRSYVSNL

With `COC(=O)C1=C(C)NC(C)=C(C(=O)OCC[N+](C)(C)C)[C@H]1c1cccc([N+](=O)[O-])c1.[I-]`, the Ki in data set [1] turned out to be 1940 nM; in [7], 999 nM; in [8], 651 nM; in [9], 1246 nM. For the same molecule, the IC50 in data set [2] was 28100 nM. For the same molecule, the nH was 1 in data set [3]; 0.9 in data set [4]; 0.9 in data set [5]; 0.9 in [6]; 0.4 in the data set with GH4-C1.
Consider `COC(=O)C1=C(C)NC(C)=C(C(=O)OCCCCCCCC[N+](C)(C)C)[C@@H]1c1cccc([N+](=O)[O-])c1.[I-]`, for which the Ki is 420 nM in data set [1], 497 nM in data set [7], 895 nM in data set [8] and 717.8 nM in [9]. In data set [2], this molecule gave an IC50 of 5100 nM. Further, the nH in data set [3] turned out to be 1.1; in data set [4], 1.2; in [5] it was 1; in data set [6], 1; in the data set on GH4-C1, 0.8.
`COC(=O)C1=C(C)NC(C)=C(C(=O)OCC[N+](C)(C)C)[C@@H]1c1cccc([N+](=O)[O-])c1.[I-]` showed an IC50 in [2] of 271000 nM. The nH in [3] came to 0.9; in data set [4], 0.6; in data set [5] it was 0.8; in [6], 0.5; with GH4-C1, 0.3. In addition, the Ki in data set [10] came to 48120 nM; in [7], 13700 nM; in data set [8], 3988 nM; in data set [9], 14013 nM.
As to `COC(=O)C1=C(C)NC(C)=C(C(=O)OCC[N+](C)(C)C)C1c1cccc([N+](=O)[O-])c1.[I-]` (racemic), the midpoint of inhibition in data set [2], the IC50, lay at 17700 nM. In addition, the nH in [3] stood at 1; in [4], 0.9; in data set [5], 1; in data set [6] it was 1.7; in the data set on GH4-C1, 0.7. In addition, the Ki in [10] is 2111 nM; in [7], 1510 nM; in data set [8], 248.5 nM; in data set [9], 1372 nM.
Consider `COC(=O)C1=C(C)NC(C)=C(C(=O)OCCCCCCCC[N+](C)(C)C)C1c1cccc([N+](=O)[O-])c1.[I-]` (racemic), for which the Ki was 16.8 nM in data set [1], 99.2 nM in [7], 68.6 nM in [8] and 37.2 nM in [9]. Besides, the IC50 in data set [2] came out at 1500 nM. Also, the nH in [3] came to 1.1; in data set [4], 1.5; in data set [5], 1.4; in data set [6], 1.3; in the data set on GH4-C1 it was 0.9.
Take `COC(=O)C1=C(C)NC(C)=C(C(=O)OCCCCCCCC[N+](C)(C)C)[C@H]1c1cccc([N+](=O)[O-])c1.[I-]`: the Ki in data set [1] is 11.4 nM; in data set [7], 8 nM; in [8] it was 129.2 nM; in [9], 24.6 nM. In data set [2], this molecule yielded an IC50 of 1400 nM. Further, the nH in data set [3] amounted to 1.2; in [4], 1.3; in [5], 1.6; in [6], 1.1; in the data set on GH4-C1, 1.
